As usually defined, the IC50 is the point on the concentration scale where inhibition reaches its midpoint. A lower IC50 goes with higher potency.

Active and inactive are the calls of the source. The rule behind the calls is not given here.

One experiment deals with HT-29. Description: Antiproliferative activity against human HT-29 cells after 48 hrs by MTT assay. As to conditions: HT-29, 48 h. It is filed as functional, cell-based. The essentials:
(§1)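 Cells in DMEM/10% FBS pre-incubated 24 h at 37 °C, then compound-treated 48 h (10 mM DMSO stock diluted in medium). MTT (10 µL of 5 mg/mL) added for 4 h; formazan dissolved in DMSO, absorbance read at 570 nm. IC50 = 50% inhibitory concentration, mean of three individual experiments.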
A general note: Formazan colour is commonly taken as a measure of viable cells.
As to `COc1cc([C@@H]2c3cc4c(cc3C(NC(=O)c3cn(-c5ccc(C(F)(F)F)cc5)nn3)[C@H]3COC(=O)[C@H]23)OCO4)cc(OC)c1OC` (single isomer, unassigned), half-maximal inhibition (IC50) required 4400 nM. This counts as single-digit micromolar.

For another experiment, the system named is DU-145. Description: Cell cycle arrest in human DU145 cells assessed as accumulation at G2/M phase at 0.5 uM after 24 hrs by propidium iodide staining based flow cytometry relative to control. It is filed as functional.
Details: not given
The essentials:
(§2)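 DU-145 cells (2x10^5/well) serum-starved 24 h to synchronize, then treated in complete medium for 24 h. Harvested and fixed in 70% ethanol at -20 °C for 30 min. RNase A (0.1 mg/mL, 37 °C, 30 min), then propidium iodide (50 µg/mL, 30 min on ice, dark). DNA content measured by flow cytometry.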
As for `COc1cc([C@@H]2c3cc4c(cc3C(NC(=O)c3cn(-c5ccc(C(F)(F)F)cc5)nn3)[C@H]3COC(=O)[C@H]23)OCO4)cc(OC)c1OC` (single isomer, unassigned), the Activity is listed as 52.42%.

Another experiment deals with DU-145. Description: Induction of ROS production in human DU145 cells after 24 hrs by DCFDA staining based fluorescence microscopic method. The experiment is classed as functional, cell-based.
Details: not given
The essentials: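 DU-145 cells (2x10^5/well) plated overnight, then treated 24 h at indicated concentrations. Medium replaced with DCFDA (10 µM) for 30 min at room temperature in the dark. After PBS washes, fluorescence was imaged by microscopy and reported as mean fluorescence intensity.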
Turning to `COc1cc([C@@H]2c3cc4c(cc3C(NC(=O)c3cn(-c5ccc(C(F)(F)F)cc5)nn3)[C@H]3COC(=O)[C@H]23)OCO4)cc(OC)c1OC` (single isomer, unassigned), the Activity result was “Dose-dependent effect”.

In the next experiment the test system is A549. Description: Antiproliferative activity against human A549 cells after 48 hrs by MTT assay. It is filed as functional, cell-based. As to conditions: A549, 48 h. The essentials:
as §1
For `COc1cc([C@@H]2c3cc4c(cc3C(NC(=O)c3cn(-c5ccc(C(F)(F)F)cc5)nn3)[C@H]3COC(=O)[C@H]23)OCO4)cc(OC)c1OC` (single isomer, unassigned), it took 1960 nM to reach half-maximal inhibition (IC50).

The next experiment has as its system DU-145. Description: Induction of mitochondrial membrane potential loss in human DU145 cells […] at 0.5 to 1 uM after 24 hrs by JC1 staining based flow cytometry. The experiment is classed as functional, cell-based.
Details: not given
The essentials:
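Cells (2x10^5/well) treated 24 h, trypsinized and pelleted (400 g, 5 min). Incubated with freshly made JC-1 working solution for 15 min at 37 °C, washed twice in assay buffer. Analysed by flow cytometry as percentage of J-aggregate versus J-monomer cells.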
With `COc1cc([C@@H]2c3cc4c(cc3C(NC(=O)c3cn(-c5ccc(C(F)(F)F)cc5)nn3)[C@H]3COC(=O)[C@H]23)OCO4)cc(OC)c1OC` (single isomer, unassigned), the result was Active.

In another experiment the test system is DU-145. Description: Induction of apoptosis in human DU145 cells assessed as nuclear condensation at 0.5 to 1 uM after 24 hrs by Hoechst staining based fluorescence microscopic method.
Details: not given
It is filed as functional, cell-based. The essentials:
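DU-145 cells (1x10^5/well) incubated overnight, then treated 24 h. After three PBS washes, stained with Hoechst (1 µg/ml) for 20 min at 37 °C and washed. Imaged by fluorescence microscopy; random fields counted for chromatin condensation and nuclear fragmentation.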
On to `COc1cc([C@@H]2c3cc4c(cc3C(NC(=O)c3cn(-c5ccc(C(F)(F)F)cc5)nn3)[C@H]3COC(=O)[C@H]23)OCO4)cc(OC)c1OC` (single isomer, unassigned), for which the result was Active.

Another experiment deals with DU-145. Description: Induction of apoptosis in human DU145 cells assessed as cell shrinkage at 0.5 to 1 uM after 24 hrs by phase contrast microscopic method. It is filed as functional, cell-based.
Details: not given
The essentials: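 DU-145 cells (2x10^5/well) plated overnight; medium replaced with fresh medium containing compound at indicated concentrations for 24 h. Cell morphology examined and photographed by phase-contrast microscopy.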
As to `COc1cc([C@@H]2c3cc4c(cc3C(NC(=O)c3cn(-c5ccc(C(F)(F)F)cc5)nn3)[C@H]3COC(=O)[C@H]23)OCO4)cc(OC)c1OC` (single isomer, unassigned), the outcome was Active.

The subject of the next experiment is DU-145. Description: Induction of apoptosis in human DU145 cells assessed as late apoptotic cells at 1 uM after 24 hrs by Annexin V-FITC/propidium iodide staining based flow cytometry (reference value: 1.49%). It is filed as functional.
Details: not given
Background: In flow cytometry, cells or beads pass a laser one at a time.
On to `COc1cc([C@@H]2c3cc4c(cc3C(NC(=O)c3cn(-c5ccc(C(F)(F)F)cc5)nn3)[C@H]3COC(=O)[C@H]23)OCO4)cc(OC)c1OC` (single isomer, unassigned), for which the Activity came out at 2.46%.

The next experiment concerns DU-145. Description: Antiproliferative activity against human DU145 cells after 48 hrs by MTT assay. It is filed as functional, cell-based. Particulars: DU-145, 48 h. The essentials: as §1
For `COc1cc([C@@H]2c3cc4c(cc3C(NC(=O)c3cn(-c5ccc(C(F)(F)F)cc5)nn3)[C@H]3COC(=O)[C@H]23)OCO4)cc(OC)c1OC` (single isomer, unassigned), inhibition was half-maximal at 890 nM (IC50).

A further experiment relates to DU-145. Description: Cell cycle arrest in human DU145 cells assessed as accumulation at G2/M phase at 1 uM after 24 hrs by propidium iodide staining based flow cytometry relative to control.
Details: not given
It is filed as functional. The essentials: as §2
As to `COc1cc([C@@H]2c3cc4c(cc3C(NC(=O)c3cn(-c5ccc(C(F)(F)F)cc5)nn3)[C@H]3COC(=O)[C@H]23)OCO4)cc(OC)c1OC` (single isomer, unassigned), the Activity came out at 56.16%.

Another experiment has as its system MCF7. Description: Antiproliferative activity against human MCF7 cells after 48 hrs by MTT assay. It is filed as functional, cell-based. Particulars: MCF7, 48 h. The essentials: as §1
Turning to `COc1cc([C@@H]2c3cc4c(cc3C(NC(=O)c3cn(-c5ccc(C(F)(F)F)cc5)nn3)[C@H]3COC(=O)[C@H]23)OCO4)cc(OC)c1OC` (single isomer, unassigned), the IC50 was 1350 nM. In other words, the single-digit micromolar range.

The test system of a further experiment is DU-145. Description: Induction of apoptosis in human DU145 cells assessed as late apoptotic cells at 0.5 uM after 24 hrs by Annexin V-FITC/propidium iodide staining based flow cytometry (reference value: 1.49%).
Details: not given
It is filed as functional.
For `COc1cc([C@@H]2c3cc4c(cc3C(NC(=O)c3cn(-c5ccc(C(F)(F)F)cc5)nn3)[C@H]3COC(=O)[C@H]23)OCO4)cc(OC)c1OC` (single isomer, unassigned), the Activity was determined as 2.6%.

A further experiment concerns DU-145. Description: Induction of apoptosis in human DU145 cells assessed as early apoptotic cells at 0.5 uM after 24 hrs by Annexin V-FITC/propidium iodide staining based flow cytometry (reference value: 0.56%). The experiment is classed as functional.
Details: not given
In the case of `COc1cc([C@@H]2c3cc4c(cc3C(NC(=O)c3cn(-c5ccc(C(F)(F)F)cc5)nn3)[C@H]3COC(=O)[C@H]23)OCO4)cc(OC)c1OC` (single isomer, unassigned), the Activity amounted to 7.01%.

For the origin of these results see ChEMBL document CHEMBL4251626, “4β-amidotriazole linked podophyllotoxin congeners: DNA topoisomerase-IIα inhibition and potential anticancer agents for prostate cancer” (Eur J Med Chem, 2018).
